Screens from PubChem BioAssay.
SENP6 inh = inhibitors of human SENP6 protease | Q9GZR1 | Recombinant SENP6 catalytic domain, aminoluciferin luminescence | inhibition, % at 10 µM | 330,000 compounds, 1.8% hits;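 active means inhibition above about 50% at the single tested dose, limit read from the data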;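 further: plate controls were DMSO wells with enzyme for no effect and DMSO wells lacking enzyme for full effect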
Target sequence (Q9GZR1 628-1112 limits assumed): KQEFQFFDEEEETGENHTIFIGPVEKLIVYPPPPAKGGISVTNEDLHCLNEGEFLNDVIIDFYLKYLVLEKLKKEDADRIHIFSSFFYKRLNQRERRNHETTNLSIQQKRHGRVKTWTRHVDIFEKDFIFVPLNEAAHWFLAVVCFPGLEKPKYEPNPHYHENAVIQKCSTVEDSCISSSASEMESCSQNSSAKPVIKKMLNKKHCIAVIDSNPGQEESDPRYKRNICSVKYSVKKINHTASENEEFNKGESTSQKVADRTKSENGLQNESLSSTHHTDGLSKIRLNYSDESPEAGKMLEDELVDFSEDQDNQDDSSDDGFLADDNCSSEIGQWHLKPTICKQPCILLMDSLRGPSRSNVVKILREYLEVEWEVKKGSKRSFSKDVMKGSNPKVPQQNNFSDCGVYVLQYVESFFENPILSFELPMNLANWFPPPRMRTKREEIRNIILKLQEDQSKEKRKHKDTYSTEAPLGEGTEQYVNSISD
SENP7 inh = inhibitors of human SENP7 protease. Q9BQF6. recombinant SENP7, Z-RLRGG-aminoluciferin luminescence, 40 min. inhibition, % at 5 µM. 330,000 compounds, 1.5% hits. AID 434973;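 active means inhibition above about 50% at the single test dose, limit read from the data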;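 further: plate controls were DMSO with enzyme for no effect and no enzyme buffer wells for full effect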
SENP1 FRET inh = blocks the human SENP1 SUMO protease catalytic domain. Q9P0U3. recombinant SENP1 catalytic domain, CyPet-SUMO1-YPet FRET cleavage. inhibition, % at 10 µM. 360,000 compounds, 0.21% hits. AID 624204;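 active means inhibition at least 30% at 10 µM, raw YFP signal under a set limit, fluorescence ratio 0.5 to 1.5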;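 further: 0% = enzyme with DMSO and 100% = no enzyme wells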
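Test system: human SENP1 catalytic domain; medium: Tris pH 8 buffer plus EDTA, NaCl, BME, BSA, NP40, catalase; incubation: 50 min reaction at room temperature; technique: FRET, CFP and YFP emission; controls: no-enzyme low control and enzyme-plus-DMSO high control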
SENP8 block-1 = SENP8 protease inhibition. purified SENP8, Z-RLRGG-aminoluciferin cleavage, luminescence. inhibition, % at 10 µM. 330,000 compounds, 1.2% hits; in the data active means inhibition above about 50%
SENP8 block-2 = SENP8 (human) protease inhibition; Q96LD8; 360,000 compounds, 0.64% hits; recombinant SENP8, Nedd8 substrate fluorescence; inhibition, % at 20 µM; in the data active means inhibition mostly above about 40%, no sharp cut-off; inactive means mostly below about 27%
* = called active by the depositor; . = no result given. Hits are enriched below; roughly 2.5% of the tested compounds scored in any of these assays.

SMILES	SENP6 inh	SENP7 inh	SENP1 FRET inh	SENP8 block-1	SENP8 block-2
COCCNC(=O)c1cc2nc3c(c(C(F)(F)F)n2n1)CCc1ccccc1-3	-14	-8	-31	-7	-428
CCCOc1ncnc2c1[nH]c1ccc(OC)cc12	77*	81*	1	63*	-396
O=C(N/N=C/c1c(Cl)cccc1Cl)c1cccc(F)c1	-11	15	1	-19	9
C[C@H](NC(=O)c1ccco1)C(=O)NNC(=O)c1ccc(F)cc1	-15	-13	1	-8	4
CSc1cccc(NC(=O)CNS(=O)(=O)c2ccccc2)c1	-5	6	-1	-5	7
Cc1nn2cc(-c3cccc(Cl)c3)cnc2c1Cl	-1	71*	0	20	21
O=C(Nc1sc2c(c1C(=O)O)CCC2)c1cccs1	90*	44	-2	92*	-73
O=C(Nc1n[nH]c(=S)s1)c1ccc2ccccc2c1	91*	63*	2	82*	-17
O=C1NN(c2ccccc2)C(=O)/C1=C\c1cccc(OC(=O)c2cccs2)c1	12	5	-8	29	44*
Oc1ccccc1CNc1cccc2cccnc12	91*	66*	-11	79*	22
COc1ccc(C2=NN(c3ccccc3)C(=O)/C2=C\c2ccc(O)c(OC)c2)cc1	17	16	3	1	55*
Nc1[nH]n2c(=O)cc(-c3ccccc3)nc2c1N=Nc1ccccc1	9	13	1	1	57*
O=C(NC1(C(F)(F)F)C(=O)Nc2c1c(=O)[nH]c(=O)n2-c1ccccc1)c1ccncc1 (stereo not drawn)	5	10	-2	3	23
COc1ccc(N=Nc2cnc(C)nc2-c2ccccc2)cc1	-4	0	4	-5	45*
CC(C)Cc1csc(NC(=O)c2ccccc2Cl)c1C(=O)O	8	5	-2	9	11
CCN(CC)c1nc2c(c(=O)[nH]c(=O)n2C)n1CCCc1ccccc1	-18	6	1	-11	4
O=C(NCc1ccccc1)/C(=C\c1ccc(F)cc1)NC(=O)c1ccco1	.	.	1	.	18
CC(Oc1cccc(Cl)c1)C(=O)Nc1cc(Cl)ccc1N1CCOCC1 (stereo not drawn)	-3	4	2	-6	14
CC(C)(C)OC(=O)CN1C(=O)S/C(=C\c2ccc(-c3cccc(C(=O)O)c3)o2)C1=O	78*	9	.	68*	.
COc1cc(/C=C2/SC(=S)N(c3c(C)n(C)n(-c4ccccc4)c3=O)C2=O)ccc1O	15	1	46*	7	20
Cc1cc(O)ccc1N/C=C/c1onc(C)c1[N+](=O)[O-]	87*	97*	23	47	26
CCN(CC)CCOc1c(Br)ccc2c1sc1nc3n(c(=O)c12)CCC3	-14	-3	-2	6	-5
CCOc1ccc(C2/C(=C(\O)c3ccc4c(c3)OCCO4)C(=O)C(=O)N2CCN2CCOCC2)cc1OCC (stereo not drawn)	-8	-2	0	8	2
CCN1N=C(C)C=C(c2ccccc2)n2c1nc1ccccc12	-10	4	-1	-1	10
Cc1cc(Cl)ccc1OCC(=O)OCC(=O)c1c(N)n(C)c(=O)n(C)c1=O	-18	-4	3	2	11
SMILES	SENP6 inh	SENP7 inh	SENP1 FRET inh	SENP8 block-1	SENP8 block-2
O=C1CC(c2ccco2)Cc2nc(N3CCc4ccccc4C3)ncc21 (stereo not drawn)	13	5	31*	3	-34
N=C1/C(=C\c2ccc(-c3cccc(C(=O)O)c3)o2)C(=O)N=C2SC=C(c3ccccc3)N12	79*	-3	-34	46	-80
Nc1c2c(nc3ccccc13)CSCC2	5	-8	-6	-3	-29
O=C(NC1CCCC1)C1CC(O)CN1C(=O)Nc1ccccc1 (stereo not drawn)	-7	-5	-1	-8	23
O=C1c2cccc(NCCCNCCO)c2C(=O)c2cccc(NCCCNCCO)c21	.	.	0	.	57*
O=C1C=C(N2CCOCC2)c2ccccc2C1=O	90*	90*	0	94*	-150
C/C(=N\NC(=O)c1ccc(Br)cc1)C1C(=O)c2ccccc2C1=O	97*	57*	2	94*	18
Nc1nc(-c2ccccc2)c(N=Nc2cccnc2)s1	-28	-7	4	-9	48*
O=c1onc(-c2ccc(Cl)cc2)n1Cc1ccc(F)cc1	-16	4	0	-6	10
COc1ccccc1N(CC(O)CN1CCOCC1)S(=O)(=O)c1ccccc1 (stereo not drawn)	4	0	-2	6	6
COc1ccc(/C=C/c2nc(-c3ccccc3O)n[nH]2)cc1	96*	95*	-3	93*	-58
CN1CCN(c2ccc(-c3ccc4ccccc4n3)cc2)CC1	.	.	-92	.	-420
COc1cccc(/C(C)=N/NC(=O)c2ccc(N(C)C)cc2)c1	69*	45	1	55*	-67
Cc1cc(C)c(C)c(S(=O)(=O)N2CCCN(C)CC2)c1C	-25	-4	2	1	16
Oc1ccc(Br)cc1/C=N/N1CCCCC1	94*	53*	-1	85*	15
Cc1cc(N2CCCCC2)n2ncc(-c3ccc(Cl)cc3)c2n1	7	39	-3	9	-329
Cc1nn(-c2ccccc2)c(Cl)c1/C=C1\SC(=S)N(CCCCCC(=O)O)C1=O	-12	6	0	-23	54*
Cc1nn(Cc2c(F)c(F)c(F)c(F)c2F)c(C)c1NC(=O)c1cccc(COc2ccc(Cl)cc2)c1	-6	-11	1	-15	6
Nc1ccc(C(=O)N/N=C\c2ccc(OC(=O)c3ccccc3Cl)cc2)cc1	-16	-1	-1	-4	-46
O=C(NCC1CCCO1)c1ccc2c3n(nc2c1)-c1ccccc1CO3 (stereo not drawn)	15	-3	-3	11	-184
CC1=NN(c2ccccc2)C(=O)C1C(=O)c1ccccc1 (stereo not drawn)	-2	7	2	4	19
Cc1cccc(NC(=O)c2cnc3ccccn3c2=O)c1	81*	67*	-1	67*	-42
CCOP(=O)(OCC)c1cccc(P(=O)(c2ccccc2)c2ccccc2)c1O	-37	-2	2	4	-197
Cc1ccc(S(=O)(=O)/N=C2\C(=O)c3ccccc3C([O-])=C2n2cc[n+](CCC(C)C)c2)cc1	38	30	2	25	84*
CCSc1nnc(NC(=O)c2ccccc2C)s1	55*	44	2	36	2
CCOc1cc(N2CCOCC2)c(OCC)cc1NC(C)C(=O)N1CCN(CC)CC1 (stereo not drawn)	.	.	-1	.	58*
COc1ccc(-c2nc(-c3ccc(Br)o3)no2)cc1OC	3	14	0	10	2
CC(Cn1cncn1)C(=O)N1CCN(S(=O)(=O)c2ccc(Cl)cc2)CC1 (stereo not drawn)	-17	-2	-1	8	4
O=[N+]([O-])c1ccc2c(c1Nc1ccccc1)=NC1(CCCCC1)N=2	12	7	4	-4	45*
CC1=Nc2cccc3cccc(c23)N1	14	13	-10	4	47*
